ChEMBL document CHEMBL4138183, “Diselaginellin B, an Unusual Dimeric Molecule from Selaginella pulvinata, Inhibited Metastasis and Induced Apoptosis of SMMC-7721 Human Hepatocellular Carcinoma Cells” (J Nat Prod, 2017)
Calls of active or inactive are those of the source. No cut-off for these calls is given here.

How the values were obtained:
SMMC-7721 [1] = test: Antimetastatic activity against human SMMC7721 cells assessed as reduction in cell migration at 0.5 to 2 uM after 48 hrs by crystal violet staining based fluorescence microscopic analysis; format: functional
Method in brief: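 Migration through uncoated Transwell filter (8 μm pore): 2 × 10^4 cells in serum-free RPMI on upper side, treated 0.5, 1 or 2 μM for 48 h; lower chamber 10% FBS medium. Upper-surface cells removed by swab; underside cells crystal violet stained and scored in five random fields under fluorescence microscope. Paclitaxel 100 nM positive control; n = 3.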

SMMC-7721 [2] = test: Induction of apoptosis in human SMMC7721 cells assessed as live cells at 2.5 uM after 48 hrs by Annexin-V-FITC/propidium iodide staining based flow cytometric method (reference value: 95.75%); format: functional
SMMC-7721 [3] = test: Induction of apoptosis in human SMMC7721 cells assessed as live cells at 5 uM after 48 hrs by Annexin-V-FITC/propidium iodide staining based flow cytometric method (reference value: 95.75%); format: functional
SMMC-7721 [4] = test: Induction of apoptosis in human SMMC7721 cells assessed as late apoptotic cells at 2.5 uM after 48 hrs by Annexin-V-FITC/propidium iodide staining based flow cytometric method (reference value: 1.17%); format: functional
SMMC-7721 [5] = test: Induction of apoptosis in human SMMC7721 cells assessed as early apoptotic cells at 10 uM after 48 hrs by Annexin-V-FITC/propidium iodide staining based flow cytometric method (reference value: 2.27%); format: functional
SMMC-7721 [6] = test: Cytotoxicity against human SMMC7721 cells assessed as reduction in cell viability after 48 hrs by MTT assay; format: functional, cell-based; details: SMMC-7721, 48 h
Method in brief: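 MTT viability: 5 × 10^4 cells/well seeded, cultured overnight, treated with graded concentrations 48 h; MTT (5 mg/mL stock) added 4 h, formazan dissolved in DMSO, absorbance read at 490 nm.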

SMMC-7721 [7] = test: Cell cycle arrest in human SMMC7721 cells assessed as increase in G1 population at 2.5 to 5 uM after 48 hrs by propidium iodide staining based flow cytometric method; format: functional
Method in brief: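 Cells exposed 48 h to 2.5 or 5 μM, PBS-washed, fixed in 70% ethanol at 4 °C overnight, centrifuged, RNase treated 37 °C 30 min, then PI stained 30 min in dark; G1/S/G2 distribution by flow cytometry; means ± SD, n = 3.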

SMMC-7721 [8] = test: Down regulation of COX2 mRNA expression in human SMMC7721 cells at 8 uM by RT-qPCR analysis; format: functional, cell-based
Method in brief: (§1)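 Cells exposed to 8 μM; target mRNA quantified by RT-qPCR normalized to actin; means ± SD, n = 3.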

SMMC-7721 [9] = test: Down regulation of COX1 mRNA expression in human SMMC7721 cells at 8 uM by RT-qPCR analysis; format: functional, cell-based; method in brief: as §1
SMMC-7721 [10] = test: Induction of apoptosis in human SMMC7721 cells assessed as necrotic cells at 5 uM after 48 hrs by Annexin-V-FITC/propidium iodide staining based flow cytometric method (reference value: 0.82%); format: functional
SMMC-7721 [11] = test: Induction of apoptosis in human SMMC7721 cells assessed as early apoptotic cells at 5 uM after 48 hrs by Annexin-V-FITC/propidium iodide staining based flow cytometric method (reference value: 2.27%); format: functional
SMMC-7721 [12] = test: Induction of apoptosis in human SMMC7721 cells after 48 hrs by Annexin-V-FITC/propidium iodide staining based flow cytometric method; format: functional, cell-based
SMMC-7721 [13] = test: Down regulation of TSPAN8 mRNA expression in human SMMC7721 cells at 8 uM by RT-qPCR analysis; format: functional, cell-based; method in brief: as §1
SMMC-7721 [14] = test: Down regulation of MAGP2 mRNA expression in human SMMC7721 cells at 8 uM by RT-qPCR analysis; format: functional, cell-based; method in brief: as §1
SMMC-7721 [15] = test: Upregulation of DLD mRNA expression in human SMMC7721 cells at 8 uM by RT-qPCR analysis; format: functional, cell-based; method in brief: as §1
SMMC-7721 [16] = test: Induction of apoptosis in human SMMC7721 cells assessed as necrotic cells at 2.5 uM after 48 hrs by Annexin-V-FITC/propidium iodide staining based flow cytometric method (reference value: 0.82%); format: functional
SMMC-7721 [17] = test: Antimetastatic activity against human SMMC7721 cells assessed as reduction in cell invasion at 0.5 uM after 48 hrs using crystal violet staining by matrigel based fluorescence microscopic analysis relative to control; format: functional
Method in brief: (§2)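 Transwell invasion: filter (8 μm pore) coated with matrigel for 2 h at 37 °C; 2 × 10^4 cells seeded in serum-free RPMI on upper surface with test agent 48 h; 10% FBS medium in lower chamber. Non-invaded cells swabbed off; invaded cells crystal violet stained, counted in five random fields by fluorescence microscopy. Paclitaxel 100 nM positive control; means ± SD, n = 3.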

SMMC-7721 [18] = test: Induction of apoptosis in human SMMC7721 cells assessed as late apoptotic cells at 10 uM after 48 hrs by Annexin-V-FITC/propidium iodide staining based flow cytometric method (reference value: 1.17%); format: functional
SMMC-7721 [19] = test: Induction of apoptosis in human SMMC7721 cells assessed as necrotic cells at 10 uM after 48 hrs by Annexin-V-FITC/propidium iodide staining based flow cytometric method (reference value: 0.82%); format: functional
SMMC-7721 [20] = test: Induction of apoptosis in human SMMC7721 cells assessed as live cells at 10 uM after 48 hrs by Annexin-V-FITC/propidium iodide staining based flow cytometric method (reference value: 95.75%); format: functional
SMMC-7721 [21] = test: Antimetastatic activity against human SMMC7721 cells assessed as reduction in cell invasion at 2 uM after 48 hrs using crystal violet staining by matrigel based fluorescence microscopic analysis relative to control; format: functional; method in brief: as §2
SMMC-7721 [22] = test: Down regulation of NNMT mRNA expression in human SMMC7721 cells at 8 uM by RT-qPCR analysis; format: functional, cell-based; method in brief: as §1
SMMC-7721 [23] = test: Induction of apoptosis in human SMMC7721 cells assessed as late apoptotic cells at 5 uM after 48 hrs by Annexin-V-FITC/propidium iodide staining based flow cytometric method (reference value: 1.17%); format: functional
SMMC-7721 [24] = test: Induction of apoptosis in human SMMC7721 cells assessed as early apoptotic cells at 2.5 uM after 48 hrs by Annexin-V-FITC/propidium iodide staining based flow cytometric method (reference value: 2.27%); format: functional
SMMC-7721 [25] = test: Antimetastatic activity against human SMMC7721 cells assessed as reduction in cell invasion at 1 uM after 48 hrs using crystal violet staining by matrigel based fluorescence microscopic analysis relative to control; format: functional; method in brief: as §2
SMMC-7721 [26] = test: Down regulation of CEACAM7 mRNA expression in human SMMC7721 cells at 8 uM by RT-qPCR analysis; format: functional, cell-based; method in brief: as §1

In the case of O=C1C=CC(=C(c2ccc(O)cc2)c2c(-c3ccc(O)cc3)ccc(CO)c2C#Cc2ccc(OCc3ccc(-c4ccc(O)cc4)c(C(=C4C=CC(=O)C=C4)c4ccc(O)cc4)c3C#Cc3ccc(O)cc3)cc2)C=C1, the Activity (SMMC-7721 [1]) is reported as “Active”, the Activity (SMMC-7721 [2]) is reported as 82.58% and the Activity (SMMC-7721 [3]) is reported as 58.59%. For the same compound, the Activity (SMMC-7721 [4]) was 11.13%, the Activity (SMMC-7721 [5]) was 21.22% and the IC50 (SMMC-7721 [6]) was 9 µM. The Activity (SMMC-7721 [7]) was “Active”, the Activity (SMMC-7721 [8]) was “Active” and the Activity (SMMC-7721 [9]) was “Active”. For the same compound, the Activity (SMMC-7721 [10]) was 1.54%, the Activity (SMMC-7721 [11]) was 7.57% and the Activity (SMMC-7721 [12]) was “Dose-dependent effect”. The Activity (SMMC-7721 [13]) was “Active”, the Activity (SMMC-7721 [14]) was “Active” and the Activity (SMMC-7721 [15]) was “Active”. The Activity (SMMC-7721 [16]) was 0.89%, the “fold change (FC)” value (SMMC-7721 [17]) was 0.53 and the Activity (SMMC-7721 [18]) was 29.8%. For the same compound, the Activity (SMMC-7721 [19]) was 1.15%, the Activity (SMMC-7721 [20]) was 47.83% and the “fold change (FC)” value (SMMC-7721 [21]) was 0.39. The Activity (SMMC-7721 [22]) was “Active”, the Activity (SMMC-7721 [23]) was 32.3% and the Activity (SMMC-7721 [24]) was 5.4%. The “fold change (FC)” value (SMMC-7721 [25]) was 0.42 and the Activity (SMMC-7721 [26]) was “Active”.
